Data published in ChEMBL document CHEMBL1131620, “Identification of novel ligands for the gabapentin binding site on the alpha2delta subunit of a calcium channel and their evaluation as anticonvulsant agents” (J Med Chem, 1998).

Experiment: Inhibition of specific binding of [3H]gabapentin to Gabapentin binding sites located on the alpha-2-delta subunit of calcium channel.
Set-up: species or system Oryctolagus cuniculus
Procedure, shortened: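 [3H]Gabapentin displacement from gabapentin sites on the calcium channel α2δ subunit. IC50 (nM) is the concentration giving half-maximal inhibition of specific radioligand binding.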

`CC1(C)CCCC(CN)(CC(=O)O)C1` (configuration not stated) showed an IC50 of 880 nM.
In the case of `NCC1(CC(=O)O)CCSCC1`, the IC50 is reported as 385 nM.
In the case of `NCC1(CC(=O)O)CCCC(c2ccccc2)C1` (configuration not stated), the IC50 is reported as over 10000 nM.
`CC1(C)CC(C)(C)CC(CN)(CC(=O)O)C1` gave an IC50 of over 10000 nM.
`NC[C@]1(CC(=O)O)CC[C@@H](c2ccccc2)CC1` showed an IC50 of over 10000 nM.
`CC1CCCC(CN)(CC(=O)O)C1` (configuration not stated) showed an IC50 of over 10000 nM.
For `C[C@@H]1C[C@H](C)CC(CN)(CC(=O)O)C1` (stereo in doubt; 27), the IC50 was 140 nM.
Molecule `COC1CCCCC1(CN)CC(=O)O` (configuration not stated) has an IC50 of over 10000 nM.
Work on `C[C@@H]1CCC[C@@](CN)(CC(=O)O)C1` yielded an IC50 of 42 nM.
Work on `NCC1(CC(=O)O)CCNCC1` yielded an IC50 of over 10000 nM.
`C[C@H]1CC[C@@](CN)(CC(=O)O)CC1` gave an IC50 of 440 nM.
`CC[C@H]1CC[C@@](CN)(CC(=O)O)CC1` gave an IC50 of 700 nM.
`C[C@H]1CCC[C@](CN)(CC(=O)O)C1` showed an IC50 of 73 nM.
`C[C@H]1CC[C@](CN)(CC(=O)O)CC1` gave an IC50 of over 10000 nM.
Molecule `CCCC1CCCC(CN)(CC(=O)O)C1` (configuration not stated) has an IC50 of 3300 nM.
For `NCC1(CC(=O)O)CCOCC1`, the IC50 was 2380 nM.
Work on `CCC1CCCC(CN)(CC(=O)O)C1` (configuration not stated) yielded an IC50 of 280 nM.
Work on `CC(C)C1CCCC(CN)(CC(=O)O)C1` (configuration not stated) yielded an IC50 of 6270 nM.
For `NCC1(CC(=O)O)CCCCC1C1CCCCC1` (configuration not stated), the IC50 was over 10000 nM.
Work on `C[C@@H]1C[C@H](C)CC(CN)(CC(=O)O)C1` (stereo in doubt; 28) yielded an IC50 of over 10000 nM.
For `CC1(C)CCC(CN)(CC(=O)O)CC1`, the IC50 was 1310 nM.
